# In PubChem BioAssay:
# A number with no mark means an inactive call. Results filed as inconclusive are left out. Activity calls are given as the source filed them.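 Rule for the calls, unless noted: active = inhibition over a set limit, the all-compound mean plus 3 SD, in both replicate runs; inconclusive = over that limit in just one replicate run; inactive = at or under that limit in both runs.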
# Legend:
# [1] = OD615 S. cerevisiae growth inhibition, permissive medium, pilot counter-assay, permissive growth control for S. cerevisiae lifespan shortening project (AID 705;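 active = growth inhibition above 25% in both replicates, a cutoff set 3 SD above the mean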); settings: OD615, 24 h, at 10 µM, stronger effect = higher value
# Summary of the method: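 Test system: Saccharomyces cerevisiae strain carrying genetically modified DeaD replicative-lifespan system; buffer or medium: SC raffinose/galactose permissive medium; dosing: one dose 10 µM, DMSO 0.25% final; times: 24 h exposure, 30 °C; measured by: OD at 615 nm; read-out basis: growth inhibition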
# [2] = Restrictive medium S. cerevisiae growth inhibition, OD615, pilot screen of yeast lifespan reduction project, restrictive growth control (AID 706;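 active = growth inhibition above a set limit, 3 SD over mean compound inhibition, in both replicates, cut at about 43% in these data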;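 note: modified DeaD lifespan yeast strain shifted to restrictive glucose medium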); settings: OD615, 48 h, at 10 µM, stronger effect = higher value
# Summary of the method: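 material = engineered S. cerevisiae DeaD strain | buffer or medium = glucose-based CSMM-D restrictive medium | dosing = one concentration, 10 µM final, 0.25% DMSO | schedule = 4 h pre-growth plus 48 h compound exposure, 30 °C | detection = OD615 absorbance reading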
# [3] = viability gain of MRP-1-high H69AR cells under doxorubicin, pilot screen, MRP-1 activator project, CellTiter-Glo, duplicate (AID 807;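 active = viability increase at or above a cutoff of the median across tested compounds plus 3 SD, cut at about 8.5% in these data, passing the limit was not always enough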;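 note: compound pretreatment 18-22 h then 72 h combined with doxorubicin; 0% = doxorubicin alone and 100% = vehicle without doxorubicin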); settings: H69AR viability with doxorubicin, CellTiter-Glo luminescence; at 10 µM; stronger effect = higher value
# [4] = growth suppression of beta-catenin knockout HCT116, pilot screen, human colon tumor cells (AID 823;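 active = cell viability at or below a set limit in both duplicate runs, the limit being the all-compound median minus 4 SD, cut at about 23% in these data, passing the limit was not always enough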;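 note: 0% = wells killed by 20 µM Hyamine and 100% = untreated DMSO cell wells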); settings: CellTiter-Glo, 60 h, at 10 µM, stronger effect = lower value
# [5] = growth suppression of PTEN-deleted HCT116, pilot screen, cell-based, HCT116 clonal line, CellTiter-Glo (AID 824;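 active = viability at or below 27.92% in each of two runs, the all-compound median minus 4 SD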;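 note: 0% = 20 µM Hyamine control and 100% = vehicle cell control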); settings: 60 h, at 10 µM, stronger effect = lower value
# [6] = inhibitors of the yeast RAM network, pilot screen, dse1pr::URA3 reporter, 5-FOA selection (AID 869);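 note: 0% = DMSO wells with no growth and 100% = 10 µM 1-NA-PP1 with full growth; RAM network block rescues cells from 5-FOA so hits raise OD615 growth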; settings: S. cerevisiae dse1pr::URA3 5-FOA growth, OD615, 2 d; at 10 µM; stronger effect = higher value; strain carries analog-sensitive mutant Cbk1 kinase
# [7] = RAM signaling pathway blockade in yeast – S. cerevisiae, Pdr1DBD-CYC8 efflux-inhibited sensitized strain, primary screen (AID 1298;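 active = RAM network inhibition above 8.4% in each of two replicates, 3 SD over the compound average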;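 note: 0% = DMSO untreated cells without growth and 100% = 10 µM 1-NA-PP1 full growth; higher means more yeast growth rescued from 5-FOA killing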); settings: S. cerevisiae cbk1-as DSE1-URA3 strain, 5-FOA growth OD615, 2 d; at 50 µM; stronger effect = higher value
Compound,growth inhibition [1],growth inhibition [2],viability increase [3],viability [4],viability [5],inhibition [6],RAM network inhibition [7]
CCOc1ccc(CC(=O)N2CCN(c3ccc(N4CCOCC4)nn3)CC2)cc1OCC,-1.33%,8.3%,0.46%,103%,106%,-0.385%,6.26%
c1ccc(OCCSc2ncnc3nc[nH]c23)cc1,3.62%,15.4%,-0.26%,93.3%,87.4%,1.73%,3.23%
COC(=O)c1nc(NC(=O)C(C)(C)C)n[nH]1,-9.88%,-18.8%,-3.77%,92.7%,89.8%,2.06%,0.47%
CC1CCN(C(=O)C(Cc2ccccc2)NS(=O)(=O)c2ccc3c(c2)oc(=O)n3C)CC1 (configuration not stated),-12.5%,-17.6%,-1.4%,104%,94.1%,1.85%,8.04%
COCCNC(=O)CS(=O)Cc1nc(-c2ccc(Cl)cc2)oc1C (configuration not stated),-6.59%,-1.85%,-0.72%,94.7%,95.1%,3.21%,0.65%
O=C(CCC(=O)OCCCC(F)(F)C(F)(F)F)Nc1ccccc1,-3.25%,3.78%,1.41%,100%,104%,0.785%,3.34%
O=C(CSc1nnc(Cc2cc(=O)[nH]c(=O)[nH]2)n1-c1ccc(F)cc1)NC1CCCC1,-14.8%,-7.13%,-1.18%,105%,102%,0.96%,6.6%
COc1ccc(S(=O)(=O)N2CCC(C(=O)N3CCc4ccccc4C3)CC2)cc1OC,1.07%,1.26%,-2.24%,89.4%,87.6%,-0.455%,5.37%
CCOC(=O)c1ccc(NC(=O)C2CCN(S(=O)(=O)c3ccccc3)CC2)cc1,-12.1%,-10.7%,-2.54%,66.4%,70.2%,1.47%,6.37%
CC(=Nc1ccc(C)c(C)c1)C1=C(O)CSC1=O,1.08%,-8.17%,-2.54%,98.1%,90.3%,1.67%,4.33%
CCCCOC(=O)CSc1nnc(N)s1,-4.92%,-1.45%,-0.86%,105%,96.5%,0.205%,6.89%
CCC(NC(=O)c1ccccc1NC(=O)c1ccco1)C(=O)O (configuration not stated),-0.94%,-12.6%,-4.34%,109%,95.7%,0.27%,0.73%
Cc1cc(C)cc(Nc2cc(C)nc3nc(C)nn23)c1,-3.56%,11.6%,-2.41%,95.9%,90.8%,1.87%,-0.26%
COc1ccccc1C1NC(=O)NC(C)=C1C(=O)OC1CCCCC1 (configuration not stated),-4.16%,-6.71%,0.87%,97.5%,92.3%,2.65%,2.9%
Cn1c2c(c(=O)n(C)c1=O)C(c1cc3c(cc1Br)OCO3)CC(=O)N2 (configuration not stated),-4.86%,-4.15%,-0.66%,105%,99%,-0.625%,4.1%
Cc1ccc(F)cc1NC(=O)c1c(-c2ccccc2)noc1C,-10.2%,-26.1%,-2.01%,78.8%,72.9%,0.015%,2.22%
COc1ccccc1N1CSC2=C(C#N)C(c3ccc(SC)cc3)CC(=O)N2C1 (configuration not stated),-1.16%,15.8%,-5.15%,102%,94.7%,1.7%,3.52%
CCC(=O)Nc1nc2ccc3nc(C)sc3c2s1,-5.17%,32.5%,-4.98%,75.3%,81.1%,0.415%,2.94%

Compound,growth inhibition [1],growth inhibition [2],viability increase [3],viability [4],viability [5],inhibition [6],RAM network inhibition [7]
COc1ccccc1CNC(=O)c1ccc(CNc2c(N3CCCC3)c(=O)c2=O)cc1,3.65%,-2.78%,-2.46%,98.8%,94.8%,0.46%,2.8%
COCCn1c(SCC(N)=O)nc2c(c1=O)SC(C)C2 (configuration not stated),-1.48%,-3.57%,0.08%,99.4%,97%,1.84%,5.52%
CC1CCCN(C(=O)C2CCN(S(=O)(=O)c3cccc4cccnc34)CC2)C1 (configuration not stated),1.07%,3.5%,-3.54%,89.6%,85.6%,1.04%,5.46%
CCc1ccc(NC(=O)C2CC=CCC2C(=O)O)cc1 (configuration not stated),6.68%,5.45%,0.72%,98.1%,98.9%,-0.5%,4.12%
CCOc1ccccc1NC(=O)CSc1nnc(Cn2c(=O)sc3ccccc32)n1C,-8.96%,9.08%,-2.73%,91.5%,92%,1.48%,2.49%
c1ccc(Cn2ncc3c(N4CCCCC4)ncnc32)cc1,-0.96%,8.13%,-0.97%,96.2%,95.4%,0.01%,3.67%
Cc1cc2ccccc2n1CCNC(=O)C(C)C,-8.34%,-7.54%,-1.99%,102%,98.7%,0.15%,2.1%
O=C(Cn1nc(-c2ccccc2)ccc1=O)N1CCOCC1,4.29%,8.44%,-0.71%,96%,108%,-0.155%,0.21%
CN(C)C=NC(=O)/C(C#N)=C1\CCc2ccccc2N1,-9.21%,-2.15%,-2.2%,95.2%,92.5%,0.705%,6.77%
CC1CCN(CCCNC(=O)CN2CCN(Cc3ccc(Cl)cc3)C2=O)CC1,-8.6%,-8.52%,-0.83%,90.8%,89.3%,2.27%,4.2%
CC1(C)CC(N2CCN(c3ccccc3)CC2)=CC(=[N+]2CCCC2)C1,-2.24%,-20.8%,-3.22%,18.1% (active),18.4% (active),1.37%,0.52%
Cc1ccnc(SCCn2c(N3CCN(c4ccccc4)CC3)nc3c2c(=O)[nH]c(=O)n3C)n1,-8.81%,5.83%,-3.59%,89.4%,76.8%,2.09%,4.01%
CC(=O)N1CCN(CCN=CC2=C(O)CC(c3ccc(Cl)cc3)CC2=O)CC1 (configuration not stated),-8.45%,-3.19%,1.98%,99.2%,101%,1.2%,-0.17%
c1ccc2c(c1)[nH]c1nc3nncn3nc12,-7.18%,-14.9%,-1.07%,94%,93%,1.29%,7.04%
CCOc1ccc(C2CC(c3ccc(F)cc3)n3ncnc3N2)cc1 (configuration not stated),4.61%,-1.42%,-0.13%,100%,91.1%,2.65%,-0.36%
COc1cc(NC(=O)c2c(-c3ccccc3Cl)noc2C)c2ncccc2c1,-15.8%,-18.1%,-0.47%,60.2%,64.3%,2.6%,7.52%
Cc1cc(C)c2c(n1)nn1c(C)c(CCC(=O)NCc3ccco3)c(C)nc21,3.4%,1.73%,-4.82%,89.8%,94.8%,0.545%,2.09%
N#CCCn1c(C(C#N)(CCC#N)CCC#N)nc2ccccc21,5.8%,5.04%,-0.72%,96.5%,99.4%,1.6%,1.63%
